In brackets after ≈: the same amount, converted by molar mass. Activity calls are given as the source filed them. The rule behind the calls is not given here.
Assays:
Staphylococcus aureus [1] = test: Antibacterial activity against methicillin-resistant Staphylococcus aureus subsp. aureus ATCC 43300 CCM 4750 at highest concentration measured after 24 to 48 hrs by alamar blue dye based broth microdilution assay; assay type: functional, organism-based
Candida tropicalis = test: Antifungal activity against Candida tropicalis ATCC 750 CCM 8264 at highest concentration measured after 24 to 48 hrs by alamar blue dye based broth microdilution assay; assay type: functional, organism-based
Mycobacterium avium [2] = test: Antimycobacterial activity against Mycobacterium avium CNCTC My 330/88 after 21 days; assay type: functional; details: CNCTC My 330/88, 504 h
Procedure, shortened: (§1)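 M. avium was tested by microdilution in Šula's semisynthetic medium, with compounds dissolved in DMSO and serially diluted from 1000 down to 1. Inoculum was a 1.0 McFarland suspension diluted 10-5. Plates were incubated at 37 °C and read at 14 and 21 days. […] Isoniazid and rifampicin served as standards.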

Klebsiella pneumoniae = test: Antibacterial activity against Klebsiella pneumoniae at highest concentration measured after 24 to 48 hrs by alamar blue dye based broth microdilution assay; assay type: functional, organism-based
Serratia marcescens = test: Antibacterial activity against Serratia marcescens at highest concentration measured after 24 to 48 hrs by alamar blue dye based broth microdilution assay; assay type: functional, organism-based
Mycobacterium kansasii [3] = test: Antimycobacterial activity against Mycobacterium kansasii CNCTC My 235/80 after 21 days; assay type: functional; details: CNCTC My 235/80, 504 h
Procedure, shortened: (§2)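 Microdilution in Šula's semisynthetic medium; compounds in DMSO at 32–0.03 µM. Inoculum from 1.0 McFarland suspension diluted 10-4. […] Isoniazid and rifampicin as reference drugs.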

[4] = system: Mycobacterium tuberculosis; test: Antimycobacterial activity against Mycobacterium tuberculosis H37Rv CNCTC My 331/88 after 14 days; assay type: functional; details: H37Rv CNCTC My 331/88, 336 h
Procedure, shortened: (§3)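 M. tuberculosis strains (H37Rv and clinical MDR/XDR isolates) tested by microdilution in Šula's semisynthetic medium. Compounds were dissolved in DMSO and tested at 32 to 0.03 µM in twofold steps. Inoculum was a 1.0 McFarland suspension diluted 10-3. Plates were incubated at 37 °C and read at 14 and 21 days.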

Mycobacterium kansasii [5] = test: Antimycobacterial activity against Mycobacterium kansasii 6509/96 after 14 days; assay type: functional; details: 6509/96, 336 h; procedure, shortened: as §2
Staphylococcus aureus [6] = test: Antibacterial activity against Staphylococcus aureus subsp. aureus ATCC 29213 CCM 4223 at highest concentration measured after 24 to 48 hrs by alamar blue dye based broth microdilution assay; assay type: functional, organism-based
Pseudomonas aeruginosa = test: Antibacterial activity against Pseudomonas aeruginosa ATCC 27853 CCM 3955 at highest concentration measured after 24 to 48 hrs by alamar blue dye based broth microdilution assay; assay type: functional, organism-based
Mycobacterium avium [7] = test: Antimycobacterial activity against Mycobacterium avium CNCTC My 330/88 after 14 days; assay type: functional; details: CNCTC My 330/88, 336 h; procedure, shortened: as §1
Aspergillus flavus = test: Antifungal activity against Aspergillus flavus CCM 8363 at highest concentration measured after 24 to 48 hrs by alamar blue dye based broth microdilution assay; assay type: functional, organism-based
Candida parapsilosis = test: Antifungal activity against Candida parapsilosis ATCC 22019 CCM 8260 at highest concentration measured after 24 to 48 hrs by alamar blue dye based broth microdilution assay; assay type: functional, organism-based
Mycobacterium kansasii [8] = test: Antimycobacterial activity against Mycobacterium kansasii CNCTC My 235/80 after 7 days; assay type: functional; details: CNCTC My 235/80, 168 h; procedure, shortened: as §2
[9] = system: Staphylococcus epidermidis; test: Antibacterial activity against Staphylococcus epidermidis at highest concentration measured after 24 to 48 hrs by alamar blue dye based broth microdilution assay; assay type: functional, organism-based
Candida albicans = test: Antifungal activity against Candida albicans ATCC 24433 CCM 8320 at highest concentration measured after 24 to 48 hrs by alamar blue dye based broth microdilution assay; assay type: functional, organism-based
Mycobacterium kansasii [10] = test: Antimycobacterial activity against Mycobacterium kansasii 6509/96 after 21 days; assay type: functional; details: 6509/96, 504 h; procedure, shortened: as §2
Enterococcus faecalis = test: Antibacterial activity against Enterococcus faecalis ATCC 29212 CCM 4224 at highest concentration measured after 24 to 48 hrs by alamar blue dye based broth microdilution assay; assay type: functional, organism-based
[11] = system: Trichophyton interdigitale; test: Antifungal activity against Trichophyton interdigitale ATCC 9533 CCM 8377 at highest concentration measured after 72 to 120 hrs by alamar blue dye based broth microdilution assay; assay type: functional
Mycobacterium kansasii [12] = test: Antimycobacterial activity against Mycobacterium kansasii 6509/96 after 7 days; assay type: functional; details: 6509/96, 168 h; procedure, shortened: as §2
[13] = system: Mycobacterium tuberculosis; test: Antimycobacterial activity against Mycobacterium tuberculosis H37Rv CNCTC My 331/88 after 21 days; assay type: functional; details: H37Rv CNCTC My 331/88, 504 h; procedure, shortened: as §3
Mycobacterium kansasii [14] = test: Antimycobacterial activity against Mycobacterium kansasii CNCTC My 235/80 after 14 days; assay type: functional; details: CNCTC My 235/80, 336 h; procedure, shortened: as §2
Lichtheimia corymbifera = test: Antifungal activity against Lichtheimia corymbifera CCM 8077 at highest concentration measured after 24 to 48 hrs by alamar blue dye based broth microdilution assay; assay type: functional, organism-based
Escherichia coli = test: Antibacterial activity against Escherichia coli ATCC 25922 CCM 3954 at highest concentration measured after 24 to 48 hrs by alamar blue dye based broth microdilution assay; assay type: functional, organism-based
Aspergillus fumigatus = test: Antifungal activity against Aspergillus fumigatus ATCC 204305 at highest concentration measured after 24 to 48 hrs by alamar blue dye based broth microdilution assay; assay type: functional, organism-based
Pichia kudriavzevii = test: Antifungal activity against Candida krusei ATCC 6258 CCM8271 at highest concentration measured after 24 to 48 hrs by alamar blue dye based broth microdilution assay; assay type: functional, organism-based

| SMILES | Activity (Staphylococcus aureus [1]) | Activity (Candida tropicalis) | MIC99 (Mycobacterium avium [2]) | Activity (Klebsiella pneumoniae) | Activity (Serratia marcescens) | MIC99 (Mycobacterium kansasii [3]) | MIC99 [4] | MIC99 (Mycobacterium kansasii [5]) | Activity (Staphylococcus aureus [6]) | Activity (Pseudomonas aeruginosa) | MIC99 (Mycobacterium avium [7]) | Activity (Aspergillus flavus) | Activity (Candida parapsilosis) | MIC99 (Mycobacterium kansasii [8]) | Activity [9] | Activity (Candida albicans) | MIC99 (Mycobacterium kansasii [10]) | Activity (Enterococcus faecalis) | Activity [11] | MIC99 (Mycobacterium kansasii [12]) | further results |
| --- | --- | --- | --- | --- | --- | --- | --- | --- | --- | --- | --- | --- | --- | --- | --- | --- | --- | --- | --- | --- | --- |
| CCCCCCCCCCCCn1c(SCc2cc([N+](=O)[O-])cc([N+](=O)[O-])c2)nnc1-c1ccccc1 | inactive | inactive | 250 µM (≈ 131 µg/mL) | inactive | inactive | 4 µM (≈ 2.1 µg/mL) | 2 µM (≈ 1.05 µg/mL) | 4 µM (≈ 2.1 µg/mL) | inactive | inactive | 250 µM (≈ 131 µg/mL) | inactive | inactive | 2 µM (≈ 1.05 µg/mL) | inactive | inactive | 4 µM (≈ 2.1 µg/mL) | inactive | inactive | 2 µM (≈ 1.05 µg/mL) | MIC99 [13]: 4 µM (≈ 2.1 µg/mL); MIC99 (Mycobacterium kansasii [14]): 2 µM (≈ 1.05 µg/mL); Activity (Lichtheimia corymbifera): inactive; Activity (Escherichia coli): inactive; Activity (Aspergillus fumigatus): inactive; Activity (Pichia kudriavzevii): inactive |
| O=[N+]([O-])c1cc(CSc2nnc(-c3ccc(O)cc3)n2Cc2ccccc2)cc([N+](=O)[O-])c1 | inactive | inactive | 250 µM (≈ 116 µg/mL) | inactive | inactive | 16 µM (≈ 7.42 µg/mL) | 16 µM (≈ 7.42 µg/mL) | 16 µM (≈ 7.42 µg/mL) | inactive | inactive | 250 µM (≈ 116 µg/mL) | inactive | inactive | 8 µM (≈ 3.71 µg/mL) | inactive | inactive | 16 µM (≈ 7.42 µg/mL) | inactive | inactive | 8 µM (≈ 3.71 µg/mL) | MIC99 [13]: 16 µM (≈ 7.42 µg/mL); MIC99 (Mycobacterium kansasii [14]): 16 µM (≈ 7.42 µg/mL); Activity (Lichtheimia corymbifera): inactive; Activity (Escherichia coli): inactive; Activity (Aspergillus fumigatus): inactive; Activity (Pichia kudriavzevii): inactive |
| O=[N+]([O-])c1cc(CSc2nnc(-c3ccccc3)n2Cc2ccccc2)cc(C(F)(F)F)c1 | inactive | inactive | 250 µM (≈ 118 µg/mL) | inactive | inactive | > 32 µM | 16 µM (≈ 7.53 µg/mL) | > 32 µM | inactive | inactive | 250 µM (≈ 118 µg/mL) | inactive | inactive | > 32 µM | inactive | inactive | > 32 µM | inactive | inactive | > 32 µM | MIC99 [13]: 32 µM (≈ 15.1 µg/mL); MIC99 (Mycobacterium kansasii [14]): > 32 µM; Activity (Lichtheimia corymbifera): inactive; Activity (Escherichia coli): inactive; Activity (Aspergillus fumigatus): inactive; Activity (Pichia kudriavzevii): inactive |
| CCCCCCc1nnc(SCc2cc([N+](=O)[O-])cc([N+](=O)[O-])c2)n1Cc1ccccc1 | inactive | inactive | 250 µM (≈ 114 µg/mL) | inactive | inactive | 2 µM (≈ 0.911 µg/mL) | 2 µM (≈ 0.911 µg/mL) | 4 µM (≈ 1.82 µg/mL) | inactive | inactive | 250 µM (≈ 114 µg/mL) | inactive | inactive | 1 µM (≈ 0.456 µg/mL) | inactive | inactive | 4 µM (≈ 1.82 µg/mL) | inactive | inactive | 2 µM (≈ 0.911 µg/mL) | MIC99 [13]: 2 µM (≈ 0.911 µg/mL); MIC99 (Mycobacterium kansasii [14]): 2 µM (≈ 0.911 µg/mL); Activity (Lichtheimia corymbifera): inactive; Activity (Escherichia coli): inactive; Activity (Aspergillus fumigatus): inactive; Activity (Pichia kudriavzevii): inactive |
| O=[N+]([O-])c1cc(Cn2c(SCc3ccccc3)nnc2-c2ccccc2)cc([N+](=O)[O-])c1 | inactive | inactive | > 1000 µM | inactive | inactive | 16 µM (≈ 7.16 µg/mL) | 8 µM (≈ 3.58 µg/mL) | 16 µM (≈ 7.16 µg/mL) | inactive | inactive | > 1000 µM | inactive | inactive | 4 µM (≈ 1.79 µg/mL) | inactive | inactive | 16 µM (≈ 7.16 µg/mL) | inactive | inactive | 8 µM (≈ 3.58 µg/mL) | MIC99 [13]: 16 µM (≈ 7.16 µg/mL); MIC99 (Mycobacterium kansasii [14]): 8 µM (≈ 3.58 µg/mL); Activity (Lichtheimia corymbifera): inactive; Activity (Escherichia coli): inactive; Activity (Aspergillus fumigatus): inactive; Activity (Pichia kudriavzevii): inactive |
